Consider eight molecules from ChEMBL document CHEMBL2401617, “Synthesis and biological evaluation of some novel thiazole compounds as potential anti-inflammatory agents” (2013).

Common to all, as to assay type: functional
For assay [1], the system named is Bacillus cereus. Nature of the assay: Antibacterial activity against Bacillus cereus NCTC 14579 assessed as growth inhibition after 24 hrs by Kirby-Bauer disc diffusion method. In short, it runs like this: (§1)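 Modified Kirby-Bauer disc diffusion on Mueller-Hinton agar spread with broth culture at about 10^8 cells/ml. Blank 8.0 mm paper discs were impregnated with test solution. Ampicillin discs at the same concentration and solvent served as positive control, and solvent discs as negative control. Plates were incubated at 35–37 °C, and inhibition-zone diameter (mm) was read at 24 h by caliper. % activity index = zone relative to ampicillin.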
On the technique in general: In agar diffusion tests the substance spreads into inoculated agar from a disc or well.

Assay [2] relates to Staphylococcus aureus. Nature of the assay: Antibacterial activity against Staphylococcus aureus NCTC 7447 assessed as growth inhibition after 24 hrs by Kirby-Bauer disc diffusion method relative to ampicillin. Details: concentration or dose not given beside the values. The gist of the method:
as §1

Assay [3] has as its system Staphylococcus aureus. Nature of the assay: Antibacterial activity against Staphylococcus aureus NCTC 7447 assessed as growth inhibition after 24 hrs by Kirby-Bauer disc diffusion method. The gist of the method:
as §1

The subject of assay [4] is Bacillus cereus. Nature of the assay: Antibacterial activity against Bacillus cereus NCTC 14579 assessed as growth inhibition after 24 hrs by Kirby-Bauer disc diffusion method relative to ampicillin. The gist of the method: as §1
The test system of assay [5] is Serratia marcescens. Nature of the assay: Antibacterial activity against Serratia marcescens IMRU 70 assessed as growth inhibition after 24 hrs by Kirby-Bauer disc diffusion method relative to ampicillin. The arrangement: concentration or dose not given beside the values. The gist of the method:
as §1

Assay [6] has as its system Proteus mirabilis. Nature of the assay: Antibacterial activity against Proteus mirabilis NCTC 289 assessed as growth inhibition after 24 hrs by Kirby-Bauer disc diffusion method. In short, it runs like this: as §1
For assay [7], the system named is Proteus mirabilis. Nature of the assay: Antibacterial activity against Proteus mirabilis NCTC 289 assessed as growth inhibition after 24 hrs by Kirby-Bauer disc diffusion method relative to ampicillin. Details: concentration or dose not given beside the values. The gist of the method:
as §1

Assay [8] has as its system Serratia marcescens. Nature of the assay: Antibacterial activity against Serratia marcescens IMRU 70 assessed as growth inhibition after 24 hrs by Kirby-Bauer disc diffusion method. In short, it runs like this: as §1

Turning to `C/C(=N\NC1=NC(=N)CS1)c1ccc(N2CCOCC2)cc1`, the “diameter of the inhibition zone (DIZ)” value in assay [1] came out at 4 mm; in assay [3], 5 mm; in assay [6], 2 mm; in assay [8], 3 mm. Besides, the Activity_index was determined as 20.83% in assay [2], 17.39% in assay [4], 15.72% in assay [5] and 9.52% in assay [7].

For the molecule `C/C(=N/NC(=O)/C(C#N)=C1/SC=C(c2ccccc2)N1c1ccccc1)c1ccc(N2CCOCC2)cc1`, the “diameter of the inhibition zone (DIZ)” value in assay [1] is 4 mm; in assay [3], 5 mm; in assay [6], 2 mm; in assay [8], 3 mm. The Activity_index in assay [2] is 20.83%; in assay [4], 17.39%; in assay [5], 15.72%; in assay [7] it was 9.52%.

For the molecule `CC1=C(O)N(c2ccccc2)/C(=C(/C#N)C(=O)N/N=C(/C)c2ccc(N3CCOCC3)cc2)S1`, the “diameter of the inhibition zone (DIZ)” value in assay [1] is given as 3 mm; in assay [3], 5 mm; in assay [6] it was 3 mm; in assay [8] it was 3 mm. The Activity_index in assay [2] was 20.83%; in assay [4], 13.04%; in assay [5], 15.72%; in assay [7], 14.28%.

For the molecule `C/C(=N/NC(=O)c1sc(=S)n(-c2ccccc2)c1N)c1ccc(N2CCOCC2)cc1`, the “diameter of the inhibition zone (DIZ)” value in assay [1] worked out at 3 mm; in assay [3], 4 mm; in assay [6], 2 mm; in assay [8], 2 mm. Also, the Activity_index came out at 16.67% in assay [2], 13.04% in assay [4], 15.72% in assay [5] and 9.52% in assay [7].

For `C/C(=N/NC(=O)c1sc(=S)n(-c2ccc3ccccc3c2)c1N)c1ccc(N2CCOCC2)cc1`, the “diameter of the inhibition zone (DIZ)” value is listed as 3 mm in assay [1], 5 mm in assay [3], 2 mm in assay [6] and 2 mm in assay [8]. The Activity_index in assay [2] was 20.83%; in assay [4], 13.04%; in assay [5], 15.72%; in assay [7], 9.52%.

Consider `Cc1ccc(/C=N/c2nc(-c3ccc(N4CCOCC4)cc3)cs2)cc1`, for which the “diameter of the inhibition zone (DIZ)” value in assay [1] worked out at 4 mm; in assay [3], 4 mm; in assay [6], 2 mm; in assay [8], 3 mm. Moreover, the Activity_index is recorded as 16.67% in assay [2], 17.39% in assay [4], 15.72% in assay [5] and 9.52% in assay [7].

Consider `CC(=O)N(C(C)=O)c1nc(-c2ccc(N3CCOCC3)cc2)cs1`, for which the “diameter of the inhibition zone (DIZ)” value in assay [1] was found to be 4 mm; in assay [3], 5 mm; in assay [6] it was 3 mm; in assay [8] it was 2 mm. Further, the Activity_index in assay [2] turned out to be 20.83%; in assay [4], 17.39%; in assay [5], 15.72%; in assay [7], 14.28%.

Turning to `CC1(C)S[C@@H]2[C@H](NC(=O)[C@H](N)c3ccccc3)C(=O)N2[C@H]1C(=O)O` [AMPICILLIN], the “diameter of the inhibition zone (DIZ)” value in assay [1] was 23 mm; in assay [3] it was 24 mm; in assay [6], 21 mm; in assay [8], 21 mm.
